# T1: Oleandomycin glycosyltransferase (Streptomyces antibioticus), Q53685 [P67T]
# T1 sequence (whole entry): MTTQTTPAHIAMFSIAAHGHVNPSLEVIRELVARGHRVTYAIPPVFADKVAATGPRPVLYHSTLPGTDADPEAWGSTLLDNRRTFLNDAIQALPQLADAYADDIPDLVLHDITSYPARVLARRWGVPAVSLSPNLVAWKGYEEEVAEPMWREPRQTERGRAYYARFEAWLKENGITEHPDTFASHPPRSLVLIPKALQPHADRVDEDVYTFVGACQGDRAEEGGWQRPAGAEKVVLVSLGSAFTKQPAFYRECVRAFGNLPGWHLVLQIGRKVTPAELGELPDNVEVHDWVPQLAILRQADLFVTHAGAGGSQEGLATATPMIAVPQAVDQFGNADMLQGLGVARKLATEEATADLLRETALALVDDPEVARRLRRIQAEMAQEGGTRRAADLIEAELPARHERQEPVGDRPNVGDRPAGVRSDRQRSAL
# T2: Oleandomycin glycosyltransferase (Streptomyces antibioticus) (UniProt Q53685)
# T2 sequence (whole entry): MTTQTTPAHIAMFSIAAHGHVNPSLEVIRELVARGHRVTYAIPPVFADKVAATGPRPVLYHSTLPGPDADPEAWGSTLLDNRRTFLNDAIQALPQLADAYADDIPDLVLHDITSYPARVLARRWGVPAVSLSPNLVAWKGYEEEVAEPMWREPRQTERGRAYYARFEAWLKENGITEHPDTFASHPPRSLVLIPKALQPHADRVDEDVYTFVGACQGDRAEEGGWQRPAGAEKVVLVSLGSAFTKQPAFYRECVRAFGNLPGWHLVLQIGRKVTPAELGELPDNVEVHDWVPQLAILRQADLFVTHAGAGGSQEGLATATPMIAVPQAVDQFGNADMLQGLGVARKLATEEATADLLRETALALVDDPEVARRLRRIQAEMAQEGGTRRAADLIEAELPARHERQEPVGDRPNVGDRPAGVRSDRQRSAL
# T3: Oleandomycin glycosyltransferase (Streptomyces antibioticus), Q53685 [P67T,S132F,A242V]
# T3 sequence (whole entry): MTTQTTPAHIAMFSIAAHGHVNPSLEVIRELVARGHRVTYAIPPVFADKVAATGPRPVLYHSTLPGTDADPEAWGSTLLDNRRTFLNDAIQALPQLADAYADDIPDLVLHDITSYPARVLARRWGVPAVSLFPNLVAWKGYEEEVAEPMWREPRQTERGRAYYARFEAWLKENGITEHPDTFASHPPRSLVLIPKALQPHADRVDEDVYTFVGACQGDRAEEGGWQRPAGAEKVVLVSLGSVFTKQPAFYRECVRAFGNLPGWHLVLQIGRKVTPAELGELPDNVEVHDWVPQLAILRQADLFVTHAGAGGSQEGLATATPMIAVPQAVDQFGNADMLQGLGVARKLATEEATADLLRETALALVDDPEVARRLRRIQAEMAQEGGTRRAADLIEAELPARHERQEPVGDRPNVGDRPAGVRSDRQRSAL
# T4: Oleandomycin glycosyltransferase (Streptomyces antibioticus), Q53685 [A242V]
# T4 sequence (whole entry): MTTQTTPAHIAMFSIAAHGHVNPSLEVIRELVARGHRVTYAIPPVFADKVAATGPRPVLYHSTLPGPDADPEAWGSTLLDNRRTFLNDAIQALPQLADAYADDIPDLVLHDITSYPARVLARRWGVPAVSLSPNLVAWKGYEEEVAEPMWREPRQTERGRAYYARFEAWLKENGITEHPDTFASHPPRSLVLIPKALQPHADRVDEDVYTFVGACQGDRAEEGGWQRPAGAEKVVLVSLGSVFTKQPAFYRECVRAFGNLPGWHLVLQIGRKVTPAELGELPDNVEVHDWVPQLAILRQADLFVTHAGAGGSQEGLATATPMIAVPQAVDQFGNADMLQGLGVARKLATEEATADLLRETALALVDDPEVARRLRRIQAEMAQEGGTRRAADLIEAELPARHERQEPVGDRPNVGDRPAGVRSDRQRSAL
# Experiments:
# [1] = test system: T1, Oleandomycin glycosyltransferase (Streptomyces antibioticus), Q53685 [P67T]; assay: Activity of Streptomyces antibioticus OleD P67T mutant assessed as as rate of glucoside formation measured as nanomoles of product formed per minute per mg of enzyme
# [2] = biological target: T2, Oleandomycin glycosyltransferase (Streptomyces antibioticus); assay: Activity at Streptomyces antibioticus wild-type OleD assessed as as rate of glucoside formation measured as nanomoles of product formed per minute per mg of enzyme
# [3] = test system: T3, Oleandomycin glycosyltransferase (Streptomyces antibioticus), Q53685 [P67T,S132F,A242V]; assay: Activity of Streptomyces antibioticus OleD P67T/S132F/A242V mutant assessed as as rate of glucoside formation measured as nanomoles of product formed per minute per mg of enzyme
# [4] = biological target: T2, Oleandomycin glycosyltransferase (Streptomyces antibioticus); assay: Activity of Streptomyces antibioticus OleD […] mutant assessed as as rate of glucoside formation measured as nanomoles of product formed per minute per mg of enzyme
# [5] = test system: T4, Oleandomycin glycosyltransferase (Streptomyces antibioticus), Q53685 [A242V]; assay: Activity of Streptomyces antibioticus OleD A242V mutant assessed as as rate of glucoside formation measured as nanomoles of product formed per minute per mg of enzyme
# [6] = substrate: Cc1cc(=O)oc2cc(O)ccc12; assay: Ratio of Kcat to Km for Streptomyces antibioticus wild-type OleD assessed as as rate of glucoside formation at 10 mM using varying NDP sugar UDP-glucose concentration by enzyme kinetics assay
# In short: (§1)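 Steady-state kinetics of wild-type OleD glucosylating the acceptor 4-methylumbelliferone to its 7-O-glucoside, with the acceptor fixed at 10 mM and donor UDP-glucose as the variable substrate. Apparent donor kinetic parameters were taken from the rate versus UDP-glucose concentration data.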
# [7] = substrate: Cc1cc(=O)oc2cc(O)ccc12; assay: Activity of Streptomyces antibioticus wild-type OleD assessed as as rate of glucoside formation at 10 mM using varying NDP sugar UDP-glucose concentration by enzyme kinetics assay; in short: as §1
# [8] = substrate: Cc1cc(=O)oc2cc(O)ccc12; assay: Ratio of Kcat to Km for Streptomyces antibioticus wild-type OleD assessed as as rate of glucoside formation using varying compound concentration by enzyme kinetics assay
# In short: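 Wild-type OleD steady-state kinetics with 4-methylumbelliferone as the variable acceptor, up to 10 mM (its solubility limit in water/DMSO), and UDP-glucose as donor. Read-out was the rate of glucoside formation. kcat/Km was obtained by linear regression of rate against acceptor concentration.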
# [9] = substrate: Cc1cc(=O)oc2cc(O)ccc12; assay: Activity of Streptomyces antibioticus OleD P67T/S132F/A242V mutant assessed as as rate of glucoside formation using varying compound concentration by enzyme kinetics assay
# In short: (§2)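 Steady-state kinetics with the acceptor 4-methylumbelliferone as the variable substrate and UDP-Glc as donor. The acceptor limit was its solubility in water/DMSO, 10 mM. Apparent Km and kcat were derived from the saturation curve.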
# [10] = substrate: Cc1cc(=O)oc2cc(O)ccc12; assay: Ratio of Kcat to Km for Streptomyces antibioticus OleD P67T/S132F/A242V mutant assessed as as rate of glucoside formation using varying compound concentration by enzyme kinetics assay; in short: as §2
# [11] = substrate: Cc1cc(=O)oc2cc(O)ccc12; assay: Ratio of Kcat to Km for Streptomyces antibioticus OleD P67T/S132F/A242V mutant assessed as rate of glucoside formation at 10 mM using varying NDP sugar UDP-glucose concentration by enzyme kinetics assay
# In short: (§3)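 Steady-state kinetics with donor UDP-Glc varied at a fixed concentration of the acceptor 4-methylumbelliferone. The result was reported as an apparent donor Km, with kcat from the same analysis.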
# [12] = substrate: Cc1cc(=O)oc2cc(O)ccc12; assay: Activity of Streptomyces antibioticus OleD P67T/S132F/A242V mutant assessed as rate of glucoside formation at 10 mM using varying NDP sugar UDP-glucose concentration by enzyme kinetics assay; in short: as §3
Molecule,Activity [1],Activity [2],Activity [3],Activity [4],Activity [5],also measured
CC(C)=CCc1cc(C(=O)Nc2c(O)c3ccc(O)c(C)c3oc2=O)ccc1O,0.65 nmol/min,0.24 nmol/min,1.14 nmol/min,0.49 nmol/min,0.33 nmol/min,
O=c1c(-c2ccc(O)cc2)coc2cc(O)ccc12,16 nmol/min,4.2 nmol/min,24 nmol/min,5.5 nmol/min,8.5 nmol/min,
O=C(O)Cc1cc(=O)oc2cc(O)ccc12,0.22 nmol/min,,3.6 nmol/min,0.08 nmol/min,0.16 nmol/min,
O=C(O)c1cc2ccc(O)cc2oc1=O,0.022 nmol/min,0.01 nmol/min,0.62 nmol/min,0.022 nmol/min,0.01 nmol/min,
CO[C@H]1C[C@H](O[C@H]2[C@H](C)[C@@H](O[C@@H]3O[C@H](C)C[C@H](N(C)C)[C@H]3O)[C@@H](C)C[C@@]3(CO3)C(=O)[C@H](C)[C@@H](O)[C@@H](C)[C@@H](C)OC(=O)[C@@H]2C)O[C@@H](C)[C@@H]1O,200 nmol/min,700 nmol/min,13 nmol/min,1490 nmol/min,70 nmol/min,
O=c1c(-c2ccc(O)cc2)coc2cc(O)cc(O)c12,28.8 nmol/min,3.4 nmol/min,26 nmol/min,8.8 nmol/min,14.1 nmol/min,
O=c1c(O)c(-c2ccc(O)cc2)oc2cc(O)cc(O)c12,99.9 nmol/min,13.2 nmol/min,28 nmol/min,23 nmol/min,15.3 nmol/min,
"Oleandomycin glycosyltransferase (Streptomyces antibioticus), Q53685 (protein) MTTQTTPAHIAMFSIAAHGHVNPSLEVIRELVARGHRVTYAIPPVFADKVAATGPRPVLYHSTLPGPDADPEAWGSTLLDNRRTFLNDAIQALPQLADAYADDIPDLVLHDITSYPARVLARRWGVPAVSLSPNLVAWKGYEEEVAEPMWREPRQTERGRAYYARFEAWLKENGITEHPDTFASHPPRSLVLIPKALQPHADRVDEDVYTFVGACQGDRAEEGGWQRPAGAEKVVLVSLGSAFTKQPAFYRECVRAFGNLPGWHLVLQIGRKVTPAELGELPDNVEVHDWVPQLAILRQADLFVTHAGAGGSQEGLATATPMIAVPQAVDQFGNADMLQGLGVARKLATEEATADLLRETALALVDDPEVARRLRRIQAEMAQEGGTRRAADLIEAELPARHERQEPVGDRPNVGDRPAGVRSDRQRSAL",,,,,,kcat/Km [6]: 28.8 M⁻¹ s⁻¹; Km [7]: 300 µM; kcat [7]: 0.00867 s⁻¹; kcat/Km [8]: 3 M⁻¹ s⁻¹
"Oleandomycin glycosyltransferase (Streptomyces antibioticus), Q53685 P67T,S132F,A242V (protein) MTTQTTPAHIAMFSIAAHGHVNPSLEVIRELVARGHRVTYAIPPVFADKVAATGPRPVLYHSTLPGTDADPEAWGSTLLDNRRTFLNDAIQALPQLADAYADDIPDLVLHDITSYPARVLARRWGVPAVSLFPNLVAWKGYEEEVAEPMWREPRQTERGRAYYARFEAWLKENGITEHPDTFASHPPRSLVLIPKALQPHADRVDEDVYTFVGACQGDRAEEGGWQRPAGAEKVVLVSLGSVFTKQPAFYRECVRAFGNLPGWHLVLQIGRKVTPAELGELPDNVEVHDWVPQLAILRQADLFVTHAGAGGSQEGLATATPMIAVPQAVDQFGNADMLQGLGVARKLATEEATADLLRETALALVDDPEVARRLRRIQAEMAQEGGTRRAADLIEAELPARHERQEPVGDRPNVGDRPAGVRSDRQRSAL",,,,,,Km [9]: 140 µM; kcat [9]: 0.0247 s⁻¹; kcat/Km [10]: 177 M⁻¹ s⁻¹; kcat/Km [11]: 717 M⁻¹ s⁻¹; Km [12]: 0.03 min⁻¹; kcat [12]: 0.0215 s⁻¹
